The list is not random: actives were taken first. Their share in the collection is about 2.2%.
APP 5'UTR act = APP 5'UTR luciferase reporter activation; actives 1% (n = 190,000); SH-SY5Y APP 5'UTR luciferase reporter, luminescence; zero percent = DMSO vehicle wells; activation, % at 2 µM; AID 1276;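 active = activation above a set limit, based on mean plus 3 SD of controls, cut at about 140% in these data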
FLuc act counter = firefly luciferase counter-screen for stimulation assays | P08659 | ATPlite luciferase biochemical, luminescence, 10 min; 0 = ATP-free wells, 1 = DMSO control | activation factor at 10 µM | 200,000 tested, under 10 active | AID 1027;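 active = luciferase activation factor, scaled between plate controls, of at least 2 with compound at 10 µM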
Target sequence (P08659 whole entry, looked up): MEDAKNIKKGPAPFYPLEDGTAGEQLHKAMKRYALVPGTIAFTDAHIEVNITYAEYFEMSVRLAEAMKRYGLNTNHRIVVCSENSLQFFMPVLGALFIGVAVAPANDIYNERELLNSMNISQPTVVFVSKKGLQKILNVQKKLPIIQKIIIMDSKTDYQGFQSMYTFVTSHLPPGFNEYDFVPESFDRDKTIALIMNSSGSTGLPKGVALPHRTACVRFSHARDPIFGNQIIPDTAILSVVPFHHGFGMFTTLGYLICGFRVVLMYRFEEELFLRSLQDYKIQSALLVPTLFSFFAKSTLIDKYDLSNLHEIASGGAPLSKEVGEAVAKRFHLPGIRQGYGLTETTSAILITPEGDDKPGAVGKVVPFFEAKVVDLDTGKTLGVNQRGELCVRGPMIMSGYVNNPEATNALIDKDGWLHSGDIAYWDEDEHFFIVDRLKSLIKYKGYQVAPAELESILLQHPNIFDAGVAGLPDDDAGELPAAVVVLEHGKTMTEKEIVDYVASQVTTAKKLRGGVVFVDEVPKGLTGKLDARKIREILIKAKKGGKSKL
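Assay system: Luciferase/luciferin detection reagent, cell-free biochemical luciferase assay / Also added: ATP substrate / Schedule: 10 min at ambient temperature / Measured by: luminescence measurement of luciferase light output / Benchmarks: low control with PBS replacing ATP, high control enzyme plus ATP without compound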
NF-kB neuron act = raises NF-kB expression in human neuronal cells; NF-kB reporter expression; stronger effect = higher value; fold change at 12.5 µM; actives 1.6% (n = 190,000); in the data active = fold change above about 3.3
C8 TRAIL sens = caspase-8 TRAIL sensitization | inhibition (viability loss, TRAIL sensitization), % at 10 µM | NB7+C8 cells + TRAIL, ATPlite viability luminescence | actives 1% (n = 360,000);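 active = compounds causing at least 50% loss of cell viability in the single-dose screen, relative to plate controls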
FLuc inh counter = Photinus pyralis luciferase inhibition counter-screen; P08659; inhibition, % at 10 µM; ATPLite firefly luciferase biochemical luminescence, 10 min; actives 1.5% (n = 200,000);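 active = inhibition above about 50% when tested at 10 µM, limit read from the data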
PPC-1+TRAIL kill = PPC-1 cancer cell killing with TRAIL present; PPC-1 cells + TRAIL, ATPLite viability luminescence; cell killing (% activity), % at 4 µM or 5 µM; actives 0.41% (n = 220,000);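 active = cell killing above 50% in the first pass at 4 µM, then a duplicate retest at 5 µM averaging 50% or more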;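 note: plate controls were cells with TRAIL plus DMSO for no effect and medium-only wells lacking cells for full effect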
Starred values were filed as active, the others as inactive; nt = not tested or not shown.

SMILES	APP 5'UTR act	FLuc act counter	NF-kB neuron act	C8 TRAIL sens	FLuc inh counter	PPC-1+TRAIL kill
CC1CCN(CCNC(=O)c2ccc3c(=O)n(Cc4ccc(Cl)cc4)c(=S)[nH]c3c2)CC1	nt	nt	nt	69*	nt	nt
Cc1ccc2nc(-c3ccco3)c(CC(C)(C)C)n2c1	nt	nt	nt	-24	nt	nt
COc1cccc(CNc2ccc(Br)cn2)c1O	152*	0.4	6.3*	26	62*	29
N/C(=N\N=C\c1cccc(O)c1)c1nonc1N	155*	0.6	8.7*	13	40	11
COc1cccc(NC2SC(=O)N(c3ccccc3)C2=O)c1 (stereo not given)	14	1.1	4.1*	-3	-5	15
CCCC[C@@H]1Cc2[nH][nH]c(=O)c2[C@H](c2ccc(C(C)C)cc2)O1	nt	nt	nt	-16	nt	nt
Cc1cc(C(=O)COC(=O)c2ccc(O)cc2)c(C)n1CC1CCCO1 (stereo not given)	82	0.5	2.1	28	53*	22
O=C(Nc1cc(Br)ccc1O)c1cc(-c2cccs2)on1	nt	nt	nt	3	nt	nt
Cc1cc(C)cc(NC(=O)c2ccc(CSc3nnc(C)s3)cc2)c1	12	0.8	1.4	24	23	24
C[C@H]1CN([C@@H](C)CO)C(=O)CCCn2cc(nn2)CO[C@@H]1CN(C)C(=O)Nc1cccc(F)c1	nt	nt	nt	-17	nt	nt
CC(=O)c1ccc(NC(=O)Nc2ccncc2)cc1	19	0.9	0.8	19	12	-1
CN1CCc2c(sc(NC(=O)c3ccc([N+](=O)[O-])o3)c2C(N)=O)C1	nt	nt	nt	60*	nt	nt
CCOc1ccc(-n2c(SCC(=O)Nc3cc(OC)c([N+](=O)[O-])cc3C)nc3ccccc32)cc1	16	1.1	0.84	0	-6	-5
Cc1ccc(-n2ncc3c(NCc4ccco4)ncnc32)cc1C	129	0.9	4.7*	1	10	9
Cn1ncc(Cl)c1C(=O)Nc1nc2ccc(Cl)cc2s1	99	0.4	2.4	27	60*	21
O=C(/C=C/c1cccs1)NC(=S)NNC(=O)c1ccccc1O	-18	1	0.67	27	0	-3
CN(C)c1cccc(-c2nnc(SCCCC#N)o2)c1	154*	0.4	3.1	14	56*	20
Cc1ccnc(NC(=O)Nc2cccc(F)c2)n1	150*	0.9	nt	1	7	3
Cc1cc(-c2nc3ccccc3[nH]2)ccc1N	107	0.3	5*	44	72*	40
O=C(O)c1ccc(NC2=C(Cl)C(=O)c3ccccc3C2=O)cc1	nt	nt	nt	22	nt	25
CCCCN=C1NN=C(c2ccc3c(c2)OCCO3)CS1	80	0.2	2.9	63*	83*	30
Cc1sc2ncnc(Sc3nnnn3-c3ccccc3)c2c1C	-5	1	3.9*	3	-5	31
COc1ccccc1Cc1c(C2CCCCC2)nc2cc(C)c(Br)c(C)n12	nt	nt	nt	15	nt	nt
CCNc1nc(-c2sc(NC(=O)C(C)(C)C)nc2C)c(-n2cc(-c3ccccc3)nn2)s1	nt	nt	nt	45	nt	nt
COc1ccc(C=NCCCN2CCOCC2)cc1	3	1	0.99	3	-2	-5
SMILES	APP 5'UTR act	FLuc act counter	NF-kB neuron act	C8 TRAIL sens	FLuc inh counter	PPC-1+TRAIL kill
Cc1ccc2nc3cc([N+](=O)[O-])cc([N+](=O)[O-])c3cc2c1	-63	1	5.3*	37	-4	nt
CCCC(=O)Nc1cccc(-c2nc3ccccc3c(=O)o2)c1	-2	0.5	3.9*	40	54*	29
COc1cc(C2Nc3ccccc3C(=O)N2c2ccccc2OC)ccc1O (stereo not given)	20	1	0.97	3	-2	14
CC1CCc2nc(NC(=O)c3ccc(N4C(=O)CCC4=O)cc3)sc2C1 (stereo not given)	nt	nt	nt	-8	nt	nt
COCC(C)n1c(C)cc(C(=O)COC(=O)c2n[nH]c3ccccc23)c1C (stereo not given)	143*	0.2	0.7	58*	76*	8
COc1ccc(C2=NN(S(C)(=O)=O)C(c3cccs3)C2)cc1 (stereo not given)	110	1	3.9*	-3	4	-9
O=C(/C=C/c1ccc2c(c1)OCO2)Nc1nc(-c2ccc(F)cc2F)cs1	0	1	1.1	nt	-1	18
Nc1ncccc1OCc1cccc(C(F)(F)F)c1	29	1	1.1	12	1	22
O=C(Nc1cccc(-c2ccc(N3CCOCC3)nn2)c1)c1ccc(F)cc1F	nt	nt	nt	51*	nt	nt
Brc1ccccc1-n1nnc(-c2nccs2)n1	127	0.5	3.9*	11	51*	12
Cc1ccccc1-c1nc2sc3c(c2c(=O)o1)CCC3	14	0.7	4*	-4	27	2
O=C(Nc1cc(S(=O)(=O)N2CCOCC2)ccc1N1CCOCC1)c1ccc([N+](=O)[O-])s1	nt	nt	nt	53*	nt	nt
CC1(c2nnnn2Cc2ccccc2)CCC(=O)N1CCOc1ccccc1 (stereo not given)	nt	nt	nt	0	nt	nt
CCC(CC)C(=O)N(C)c1c(C)nc2c(OCCC3CCCCC3)cccn12	nt	nt	nt	0	nt	nt
Cc1cccn2cc(-c3cc4ccccc4oc3=O)nc12	84	0.9	3.9*	4	14	14
Clc1ccc(Nc2nc(C3CC3)cs2)cc1	180*	0.9	5.1*	-9	14	12
CC(=O)NC(c1ccccc1)c1nc(-c2cc3ccccc3o2)cs1 (stereo not given)	nt	nt	nt	2	nt	nt
CCCC[n+]1ccn(C2=C([O-])c3ccccc3C(=O)/C2=N\S(=O)(=O)c2ccccc2)c1	1	1	0.35	51*	-3	0
CN(C)S(=O)(=O)c1cccc(C(=O)OCC(=O)NC2CCCc3ccccc32)c1 (stereo not given)	2	0.4	0.97	-5	57*	-3
Oc1c(C=Nc2cccc3cccnc23)sc2ccccc12	20	0.2	1.8	nt	82*	3
Cc1ccc2nc(-c3ccc(NC(=O)CCN4C(=O)c5ccccc5C4=O)cc3)sc2c1	128	0.3	7.4*	83*	68*	32
Cc1cccn2cc(-c3ccc(S(=O)(=O)N4CCCCC4)cc3)nc12	1	1	0.82	-6	-5	nt
O=C(CCl)N(c1ccccc1)c1c[nH]c2ccccc12	-32	1.1	0.41	98*	-9	11
COc1ccc(C(C(=O)NC2CCCCC2)N(C(=O)CCl)c2ccc(C)cc2)cc1 (stereo not given)	-6	1.1	1.2	95*	-6	72*
Cc1ccc2c(c1)COc1c3ccc(C(=O)N4CCCCC4)cc3nn1-2	nt	nt	nt	34	nt	22
SMILES	APP 5'UTR act	FLuc act counter	NF-kB neuron act	C8 TRAIL sens	FLuc inh counter	PPC-1+TRAIL kill
COC(=O)c1sc(NC(=S)NC(=O)c2ccccc2F)nc1C	78	0.5	1.3	48	49	21
COCCCNC1=C(Cl)C(=O)c2ccccc2C1=O	nt	nt	nt	12	nt	7
CCCCCC(=O)N1C[C@H](O)[C@@H](n2cc(C3CC3)nn2)C[C@@H]1c1ccc(C)cc1	nt	nt	nt	5	nt	nt
Cc1ccc(/C=N/Nc2nncc(-c3ccccc3)n2)o1	25	0.9	1.3	3	9	-1
Cc1nc2c(ccc3nc(NC(=O)c4ccc5c(c4)OCCO5)sc32)s1	123	0.1	5.4*	80*	86*	46
CCOC(=O)c1sc(N(Cc2ccccc2)C(=O)CCl)nc1C	nt	nt	nt	87*	nt	nt

Bioassay records from PubChem BioAssay.
